Measurements reported in ChEMBL document CHEMBL5678802, “Small-molecule p21-activated kinase inhibitor PF-3758309 is a potent inhibitor of oncogenic signaling and tumor growth” (Proc Natl Acad Sci U S A, 2010).
Activity calls are given as the source filed them. No cut-off for these calls is given here.

Legend:
COLO 205 [1] = assay: Antiproliferative activity against human COLO 205 cells assessed as inhibition of cell proliferation incubated for 3 days by CellTiter-Glo Luminescent Cell Viability Assay; assay type: functional, cell-based; conditions: COLO 205, 72 h
Procedure, shortened: (§1)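 Cancer cell lines seeded in 384-well plates on day 1; compound added on day 2 and left for 3 days. On day 5 all medium was aspirated, and viable cells were quantified by CellTiter-Glo luminescence, which measures cellular ATP. Dose-dependent effects on proliferation were determined.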

NCI-H526 = assay: Antiproliferative activity against human NCI-H526 cells assessed as inhibition of cell proliferation incubated for 3 days by CellTiter-Glo Luminescent Cell Viability Assay; assay type: functional, cell-based; conditions: NCI-H526, 72 h
Procedure, shortened: (§2)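 Cells of each line were plated in 384-well plates on day 1 and exposed to compound from day 2 for 3 days. On day 5 all medium was aspirated. Viable cell number was read by CellTiter-Glo luminescence, which quantifies cellular ATP.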

NCI-H1734 = assay: Antiproliferative activity against human NCI-H1734 cells assessed as inhibition of cell proliferation incubated for 3 days by CellTiter-Glo Luminescent Cell Viability Assay; assay type: functional, cell-based; conditions: NCI-H1734, 72 h; procedure, shortened: as §2
NCI-H1838 = assay: Antiproliferative activity against human NCI-H1838 cells assessed as inhibition of cell proliferation incubated for 3 days by CellTiter-Glo Luminescent Cell Viability Assay; assay type: functional, cell-based; conditions: NCI-H1838, 72 h; procedure, shortened: as §2
Calu-6 = assay: Antiproliferative activity against human Calu-6 cells assessed as inhibition of cell proliferation incubated for 3 days by CellTiter-Glo Luminescent Cell Viability Assay; assay type: functional, cell-based; conditions: Calu-6, 72 h; procedure, shortened: as §1
PANC-08-13 = assay: Antiproliferative activity against human PANC-08-13 cells assessed as inhibition of cell proliferation incubated for 3 days by CellTiter-Glo Luminescent Cell Viability Assay; assay type: functional, cell-based; conditions: PANC-08-13, 72 h; procedure, shortened: as §2
MIA PaCa-2 = assay: Antiproliferative activity against human MIA PaCa-2 cells assessed as inhibition of cell proliferation incubated for 3 days by CellTiter-Glo Luminescent Cell Viability Assay; assay type: functional, cell-based; conditions: MIA PaCa-2, 72 h
Procedure, shortened: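 Cancer cell lines seeded in 384-well plates on day 1; compound added on day 2 and incubated 3 days. On day 5 media aspirated and viable cells quantified by ATP content using CellTiter-Glo luminescence; dose-dependent proliferation effects determined.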

Panc1005 = assay: Antiproliferative activity against human Panc1005 cells assessed as inhibition of cell proliferation incubated for 3 days by CellTiter-Glo Luminescent Cell Viability Assay; assay type: functional, cell-based; conditions: Panc1005, 72 h; procedure, shortened: as §2
NCI-H1437 = assay: Inhibition of anchorage independent cell growth in human NCI-H1437 cells incubated for 6 days by Alamar blue reagent based fluorescence plate reader analysis; assay type: functional; conditions: NCI-H1437, 144 h
NCI-H1993 = assay: Inhibition of anchorage independent cell growth in human NCI-H1993 cells incubated for 6 days by Alamar blue reagent based fluorescence plate reader analysis; assay type: functional; conditions: NCI-H1993, 144 h
MCF10 = assay: Antiproliferative activity against human MCF10 cells assessed as inhibition of cell proliferation incubated for 3 days by CellTiter-Glo Luminescent Cell Viability Assay; assay type: functional, cell-based; conditions: MCF10, 72 h; procedure, shortened: as §1
HCC38 = assay: Antiproliferative activity against human HCC38 cells assessed as inhibition of cell proliferation incubated for 3 days by CellTiter-Glo Luminescent Cell Viability Assay; assay type: functional, cell-based; conditions: HCC38, 72 h; procedure, shortened: as §1
HCT-116 [2] = assay: Antitumor activity against human HCT-116 cells xenografted in nude mouse assessed as unbound drug concentration for inhibition of tumor growth at 0.12 to 3.3 mg/kg administered via pump for 9 days; assay type: functional; conditions: dose 0.12-3.3 mg/kg; time 9 day
[3] = biological target: T1, Protein kinase C beta type (Homo sapiens, UniProt P05771); assay: Inhibition of human PKCbeta-II in presence of ATP relative to control; conditions: concentration not given here
Target sequence in this assay (P05771 2-671 limits assumed): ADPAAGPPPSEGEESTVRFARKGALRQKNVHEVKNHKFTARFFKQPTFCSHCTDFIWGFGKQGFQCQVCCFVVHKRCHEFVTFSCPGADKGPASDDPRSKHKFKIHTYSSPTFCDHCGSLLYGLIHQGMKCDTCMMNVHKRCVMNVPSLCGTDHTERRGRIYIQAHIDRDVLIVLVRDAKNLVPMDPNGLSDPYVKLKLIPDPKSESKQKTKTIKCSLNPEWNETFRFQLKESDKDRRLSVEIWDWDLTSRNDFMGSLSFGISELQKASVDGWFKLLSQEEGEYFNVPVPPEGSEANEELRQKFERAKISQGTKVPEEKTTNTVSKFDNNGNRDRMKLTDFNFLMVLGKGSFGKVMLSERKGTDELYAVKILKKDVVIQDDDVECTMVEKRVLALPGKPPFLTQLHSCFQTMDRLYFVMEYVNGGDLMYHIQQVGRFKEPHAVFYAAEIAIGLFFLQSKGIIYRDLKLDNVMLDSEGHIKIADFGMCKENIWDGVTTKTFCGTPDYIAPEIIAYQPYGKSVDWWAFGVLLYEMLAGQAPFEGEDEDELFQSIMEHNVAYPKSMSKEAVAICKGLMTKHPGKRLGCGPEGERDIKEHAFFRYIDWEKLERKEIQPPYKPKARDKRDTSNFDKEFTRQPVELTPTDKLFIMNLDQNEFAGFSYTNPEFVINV

[4] = biological target: Protein kinase C gamma type (Homo sapiens, UniProt P05129); assay: Inhibition of human PKCgamma in presence of ATP relative to control; conditions: concentration not given here
[5] = biological target: AMP-activated protein kinase (AMPK) alpha-1/beta-1/gamma-1 (Homo sapiens, UniProt P54619+Q13131+Q9Y478); assay: Inhibition of human AMPK alpha1/beta1/gamma1 in presence of ATP; assay type: protein-complex assay
[6] = biological target: Ribosomal protein S6 kinase alpha-3 (Homo sapiens, UniProt P51812); assay: Inhibition of human RSK2 in presence of ATP
[7] = biological target: Tyrosine-protein kinase Fyn (Homo sapiens, UniProt P06241); assay: Inhibition of human FYN in presence of ATP
[8] = biological target: High affinity nerve growth factor receptor (Homo sapiens, UniProt P04629); assay: Inhibition of human TRKa in presence of ATP
[9] = biological target: Ribosomal protein S6 kinase alpha-1 (Homo sapiens, UniProt Q15418); assay: Inhibition of human RSK1 in presence of ATP by cellular assay
[10] = biological target: Ribosomal protein S6 kinase alpha-2 (Homo sapiens, UniProt Q15349); assay: Inhibition of human RSK3 in presence of ATP by cellular assay
[11] = biological target: T1, Protein kinase C beta type; assay: Inhibition of human PKCbeta1 in presence of ATP by cellular assay
Target sequence in this assay (P05771 whole entry): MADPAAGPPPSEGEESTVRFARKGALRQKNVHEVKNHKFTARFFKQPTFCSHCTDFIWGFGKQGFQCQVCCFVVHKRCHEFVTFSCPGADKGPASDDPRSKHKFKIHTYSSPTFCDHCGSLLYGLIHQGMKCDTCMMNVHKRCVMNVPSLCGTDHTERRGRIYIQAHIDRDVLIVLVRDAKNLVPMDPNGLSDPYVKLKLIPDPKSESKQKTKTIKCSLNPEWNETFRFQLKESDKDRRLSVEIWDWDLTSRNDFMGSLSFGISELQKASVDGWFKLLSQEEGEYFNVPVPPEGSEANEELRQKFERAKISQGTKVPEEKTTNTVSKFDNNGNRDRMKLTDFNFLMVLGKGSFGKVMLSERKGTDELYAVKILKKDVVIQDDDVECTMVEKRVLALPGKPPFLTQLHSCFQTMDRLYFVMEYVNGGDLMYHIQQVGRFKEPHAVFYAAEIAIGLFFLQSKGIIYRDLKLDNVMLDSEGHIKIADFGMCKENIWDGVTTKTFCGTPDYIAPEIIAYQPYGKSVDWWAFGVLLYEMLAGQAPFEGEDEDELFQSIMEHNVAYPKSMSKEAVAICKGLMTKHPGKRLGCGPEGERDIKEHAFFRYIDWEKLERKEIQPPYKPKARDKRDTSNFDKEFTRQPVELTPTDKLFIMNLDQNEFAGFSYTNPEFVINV

[12] = biological target: RAC-gamma serine/threonine-protein kinase (Homo sapiens, UniProt Q9Y243); assay: Inhibition of human AKT3 in presence of ATP by cellular assay
HCT-116 [13] = assay: Induction of cell cycle arrest in human HCT-116 cells assessed as accumulation of cells at G2/M phase at 100 nM measured after 48 hrs by fluorescence activated cell sorter analysis (reference value: 19.78%); assay type: functional
HCT-116 [14] = assay: Downregulation of camptothecin-induced phospho-S810-GEF-H1 level in human HCT-116 cells at 1 uM preincubated with compound for 15 mins followed by camptothecin stimulation and measured after 20 hrs by Western blot analysis; assay type: functional, cell-based; conditions: time 20.25 hrs
COLO 205 [15] = assay: Antitumor activity against human COLO 205 cells xenografted in nude mouse assessed as tumor growth inhibition at 20 mg/kg, po administered once daily for 9 to 18 days relative to control; assay type: functional; conditions: time 9-18 day, read-out: TGI
Procedure, shortened: (§3)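 Tumor cells were implanted s.c. into the right flank of female nu/nu nude mice aged 6–8 weeks. Animals were randomized into treatment groups once tumors were established (example: day 8 postimplant, about 170 mm3, animals >22 g). Compound in 0.5% methylcellulose was given by oral gavage. Tumors were measured with calipers two to three times per week.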

DLD-1 = assay: Antitumor activity against PAK4 -/+ human DLD-1 cells xenografted in nude mouse assessed as tumor growth inhibition at 10 mg/kg, po administered once daily for 9 to 18 days relative to control; assay type: functional; conditions: time 9-18 day, read-out: TGI; procedure, shortened: as §3
MDA-MB-231 = assay: Antitumor activity against human MDA-MB-231 cells xenografted in nude mouse assessed as tumor growth inhibition at 20 mg/kg, po administered once daily for 9 to 18 days relative to control; assay type: functional; conditions: time 9-18 day, read-out: TGI
HCT-116 [16] = assay: Antitumor activity against human HCT-116 cells xenografted in nude mouse assessed as tumor growth inhibition at 1.1 mg/kg administered via pump for 9 days relative to control; assay type: functional; conditions: HCT-116, 216 h, time 9 day, read-out: TGI
A549 = assay: cells; conditions: Homo sapiens, A549, 144 h

Sequence of Tyrosine-protein kinase Fyn (P06241 whole entry): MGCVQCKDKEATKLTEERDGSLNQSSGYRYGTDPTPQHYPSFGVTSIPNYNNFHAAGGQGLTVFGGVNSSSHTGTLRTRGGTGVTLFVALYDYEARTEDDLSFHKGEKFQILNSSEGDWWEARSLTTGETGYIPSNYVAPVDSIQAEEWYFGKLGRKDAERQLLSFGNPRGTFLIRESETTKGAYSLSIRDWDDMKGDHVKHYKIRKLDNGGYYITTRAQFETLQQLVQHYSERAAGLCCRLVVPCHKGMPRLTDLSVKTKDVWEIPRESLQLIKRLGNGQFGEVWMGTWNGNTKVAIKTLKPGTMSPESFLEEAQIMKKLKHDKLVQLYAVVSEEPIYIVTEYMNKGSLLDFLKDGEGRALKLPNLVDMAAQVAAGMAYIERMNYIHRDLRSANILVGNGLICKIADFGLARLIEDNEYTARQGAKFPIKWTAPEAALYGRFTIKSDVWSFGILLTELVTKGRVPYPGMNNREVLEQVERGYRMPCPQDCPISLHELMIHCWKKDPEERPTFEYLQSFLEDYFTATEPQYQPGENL
Sequence of High affinity nerve growth factor receptor (P04629 whole entry): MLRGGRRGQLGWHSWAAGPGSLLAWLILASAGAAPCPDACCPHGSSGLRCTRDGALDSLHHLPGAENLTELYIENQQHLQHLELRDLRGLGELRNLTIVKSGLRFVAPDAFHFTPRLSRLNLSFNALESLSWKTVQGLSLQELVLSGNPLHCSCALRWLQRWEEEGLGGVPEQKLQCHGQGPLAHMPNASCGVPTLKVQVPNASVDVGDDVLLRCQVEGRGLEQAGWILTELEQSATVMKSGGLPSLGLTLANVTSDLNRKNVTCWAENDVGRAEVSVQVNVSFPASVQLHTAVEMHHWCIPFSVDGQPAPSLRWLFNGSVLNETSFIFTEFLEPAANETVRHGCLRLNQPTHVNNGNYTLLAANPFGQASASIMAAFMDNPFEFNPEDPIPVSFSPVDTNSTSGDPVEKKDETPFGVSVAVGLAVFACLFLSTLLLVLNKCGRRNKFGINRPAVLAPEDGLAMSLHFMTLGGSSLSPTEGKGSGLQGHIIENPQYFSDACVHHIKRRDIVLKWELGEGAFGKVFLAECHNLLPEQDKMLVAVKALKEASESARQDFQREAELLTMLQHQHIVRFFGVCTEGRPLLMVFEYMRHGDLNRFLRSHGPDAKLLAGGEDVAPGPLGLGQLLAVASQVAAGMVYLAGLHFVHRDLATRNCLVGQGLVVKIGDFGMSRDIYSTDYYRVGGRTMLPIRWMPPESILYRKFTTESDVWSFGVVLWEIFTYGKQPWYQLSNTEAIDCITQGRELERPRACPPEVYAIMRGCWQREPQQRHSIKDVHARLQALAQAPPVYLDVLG
Sequence of AMP-activated protein kinase (AMPK) alpha-1/beta-1/gamma-1 (P54619 whole entry): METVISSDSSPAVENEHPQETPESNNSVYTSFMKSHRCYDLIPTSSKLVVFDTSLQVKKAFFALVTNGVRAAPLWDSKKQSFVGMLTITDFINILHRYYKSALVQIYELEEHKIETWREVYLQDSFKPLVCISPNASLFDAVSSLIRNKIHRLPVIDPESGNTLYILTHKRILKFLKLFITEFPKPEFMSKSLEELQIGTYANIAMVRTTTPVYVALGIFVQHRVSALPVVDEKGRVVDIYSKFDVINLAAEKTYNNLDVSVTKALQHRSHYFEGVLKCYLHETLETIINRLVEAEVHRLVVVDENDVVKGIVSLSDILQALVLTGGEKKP
Sequence of AMP-activated protein kinase (AMPK) alpha-1/beta-1/gamma-1 (Q9Y478 whole entry): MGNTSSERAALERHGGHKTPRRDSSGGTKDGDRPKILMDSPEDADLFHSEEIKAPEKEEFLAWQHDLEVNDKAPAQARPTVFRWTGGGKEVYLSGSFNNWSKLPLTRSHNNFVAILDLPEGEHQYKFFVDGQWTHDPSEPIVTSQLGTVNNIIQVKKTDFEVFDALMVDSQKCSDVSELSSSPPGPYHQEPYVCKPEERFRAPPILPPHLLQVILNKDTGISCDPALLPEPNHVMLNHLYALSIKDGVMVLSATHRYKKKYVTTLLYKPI
Sequence of AMP-activated protein kinase (AMPK) alpha-1/beta-1/gamma-1 (Q13131 whole entry): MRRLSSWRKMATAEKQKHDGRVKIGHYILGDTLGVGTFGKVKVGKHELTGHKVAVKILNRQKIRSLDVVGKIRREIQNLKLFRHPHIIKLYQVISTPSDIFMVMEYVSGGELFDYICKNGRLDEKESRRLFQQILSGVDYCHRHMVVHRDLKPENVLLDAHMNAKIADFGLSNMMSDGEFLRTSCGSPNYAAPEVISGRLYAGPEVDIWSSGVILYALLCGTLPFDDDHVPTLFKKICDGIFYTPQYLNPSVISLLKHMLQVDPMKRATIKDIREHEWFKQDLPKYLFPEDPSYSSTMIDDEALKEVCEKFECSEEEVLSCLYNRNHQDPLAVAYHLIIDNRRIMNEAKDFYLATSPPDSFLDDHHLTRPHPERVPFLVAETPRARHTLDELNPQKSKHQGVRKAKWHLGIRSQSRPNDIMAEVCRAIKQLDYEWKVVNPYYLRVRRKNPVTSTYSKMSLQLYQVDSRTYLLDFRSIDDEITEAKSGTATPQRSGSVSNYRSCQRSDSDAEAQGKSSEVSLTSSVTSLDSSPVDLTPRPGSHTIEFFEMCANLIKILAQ
Sequence of Ribosomal protein S6 kinase alpha-2 (Q15349 whole entry): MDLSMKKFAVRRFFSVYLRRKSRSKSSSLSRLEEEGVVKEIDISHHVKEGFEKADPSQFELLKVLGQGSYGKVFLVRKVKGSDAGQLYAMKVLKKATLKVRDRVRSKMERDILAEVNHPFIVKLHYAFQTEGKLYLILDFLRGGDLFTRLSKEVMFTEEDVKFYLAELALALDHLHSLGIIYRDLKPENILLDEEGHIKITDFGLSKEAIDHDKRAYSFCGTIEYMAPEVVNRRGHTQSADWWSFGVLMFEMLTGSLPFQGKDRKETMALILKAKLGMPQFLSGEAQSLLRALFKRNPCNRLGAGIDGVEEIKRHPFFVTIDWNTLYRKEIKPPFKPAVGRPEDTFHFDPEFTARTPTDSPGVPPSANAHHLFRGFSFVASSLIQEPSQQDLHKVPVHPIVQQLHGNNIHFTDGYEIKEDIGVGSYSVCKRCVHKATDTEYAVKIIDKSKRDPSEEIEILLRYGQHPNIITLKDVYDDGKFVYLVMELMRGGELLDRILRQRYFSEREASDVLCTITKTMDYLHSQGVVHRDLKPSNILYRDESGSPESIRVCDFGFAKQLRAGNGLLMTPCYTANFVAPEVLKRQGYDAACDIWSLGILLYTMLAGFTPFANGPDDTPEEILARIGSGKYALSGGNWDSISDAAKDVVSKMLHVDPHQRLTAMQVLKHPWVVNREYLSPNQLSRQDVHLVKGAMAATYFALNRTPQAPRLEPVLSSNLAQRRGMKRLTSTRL

Cc1nc(Nc2n[nH]c3c2CN(C(=O)N[C@H](CN(C)C)c2ccccc2)C3(C)C)c2sccc2n1 [PF-03758309]
IC50 (COLO 205 [1]): 2.8 nM | IC50 (NCI-H526): 1.4 nM | IC50 (NCI-H1734): 4.1 nM | IC50 (NCI-H1838): 5.5 nM | IC50 (Calu-6): 7.3 nM | IC50 (PANC-08-13): 12 nM | IC50 (MIA PaCa-2): 17 nM | IC50 (Panc1005): 67 nM | IC50 (NCI-H1437): 4.8 nM | IC50 (NCI-H1993): 11.9 nM | IC50 (MCF10): 0.21 nM | IC50 (HCC38): 0.52 nM | fIC50 (HCT-116 [2]): 0.4 nM | inhibition [3]: 90% | inhibition [4]: 92% | IC50 [5]: 1 nM | IC50 [6]: 2 nM | IC50 [7]: 46 nM | IC50 [8]: 513 nM | IC50 [9]: 543 nM | IC50 [10]: 1960 nM | IC50 [11]: 2490 nM | IC50 [12]: 3600 nM | Activity (HCT-116 [13]): 23.08% | Activity (HCT-116 [14]): Active | inhibition in vivo at 20 mg/kg (COLO 205 [15]): 106% | inhibition in vivo at 10 mg/kg (DLD-1): 0% | inhibition in vivo at 20 mg/kg (MDA-MB-231): 89% | inhibition in vivo at 1.1 mg/kg (HCT-116 [16]): 104% | IC50 (A549): 27.4 nM
